# Screening data (PubChem)
# Only some compounds are listed: those with a hit (about 3.3% of all), similar ones and a draw of the others.
# LEDGF integ inh: blocks HIV-1 LEDGF/p75-dependent DNA integration; 0.64% of 370,000 active; AID 743269; TR-FRET IN-LEDGF/p75 DNA integration, Eu/Cy5; inhibition, % at 3.7 µM;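 active means inhibition above the screen-wide mean plus 3 SD, cut at about 13% in these data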;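 further: signal is the Cy5 over europium emission ratio at 671 and 618 nm; 0% = plate median of compound wells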
# MBD2 inh: blocks human MBD2 binding to methylated DNA | Q9UBB5 | TR-FRET, MBD2 binding to methylated oligonucleotide | inhibition, % at 4.4 µM | 0.31% of 370,000 active; in the data active means inhibition above about 13%
# PRMT1 inh: inhibitors of human PRMT1. recombinant PRMT1, activity-based probe fluorescence polarization. 1.3% of 370,000 active. inhibition, % at 2.79 µM. Q99873;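 active means inhibition above about 21% made by adding two undisclosed values, limit read from the data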
# Target sequence (Q99873 whole entry, looked up): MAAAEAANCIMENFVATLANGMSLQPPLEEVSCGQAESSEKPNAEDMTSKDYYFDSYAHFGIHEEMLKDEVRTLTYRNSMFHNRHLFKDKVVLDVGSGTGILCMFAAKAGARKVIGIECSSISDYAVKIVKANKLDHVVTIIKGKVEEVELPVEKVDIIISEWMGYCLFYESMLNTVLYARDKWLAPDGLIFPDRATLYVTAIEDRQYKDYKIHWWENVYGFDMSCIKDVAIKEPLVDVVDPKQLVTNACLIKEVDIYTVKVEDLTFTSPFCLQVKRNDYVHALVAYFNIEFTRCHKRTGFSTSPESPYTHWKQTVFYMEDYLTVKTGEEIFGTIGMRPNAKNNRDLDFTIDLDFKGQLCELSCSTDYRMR
# TDP2 inh: blocks human TDP2 phosphodiesterase activity | inhibition, % at 12.8 µM | 0.34% of 370,000 active | recombinant TDP2, T5PNP hydrolysis, p-nitrophenol absorbance 415 nm;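 active means inhibition above the mean of all tested compounds plus 3 SD, set per campaign, cut at about 25% in these data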;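 further: 0% = DMSO with enzyme and 100% = buffer with substrate but no TDP2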
#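 Read-out basis: percent inhibition. System: recombinant human TDP2. Buffer or medium: Mg2+-containing Tris-HCl buffer, pH 7.5. Repeats: single replicate. Timing: reaction 2 h, 37 °C. Benchmarks: high control without enzyme, low control DMSO plus TDP2. Probe or stimulus: 5 mM T5PNP. Doses: 12.8 µM only. Measured by: epi absorbance of p-nitrophenol freed from T5PNP by hydrolysis.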
# UHRF1 binding: UHRF1 methyl-DNA binding inhibition | Q96T88 | UHRF1 binding to methylated oligo, TR-FRET | inhibition, % at 4.4 µM | 0.75% of 370,000 active; in the data active means inhibition above about 21%;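 further: UHRF1 SRA domain binding a hemimethylated CpG hairpin DNA probe; 0% = median of test compound wells and 100% = reference inhibitor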
# SIAE primary: inhibitors of human sialic acid acetylesterase SIAE; 0.69% of 370,000 active; inhibition, % at 9.66 µM; AID 1053197; SIAE FP-Rh probe binding, fluorescence polarization; Q9HAT2;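 active means inhibition above a cutoff: mean of compounds within the control limits plus 3 SD of those, cut at about 17% in these data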;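 further: 0% = plate median of compound wells and 100% = probe without SIAE protein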
# SIAE confirm: human SIAE inhibition, confirmation; SIAE FP-Rh activity-based probe, fluorescence polarization; AID 1117263; 13% of 2,300 active; shares compounds with SIAE primary; inhibition, % at 9.66 µM;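 active means mean inhibition of the replicates above the hit cutoff set in the primary screen, cut at about 17% in these data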;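 further: 0% = SIAE with DMSO and probe and 100% = probe without SIAE; inhibitors lower polarization as more probe stays unbound to SIAE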
# An asterisk follows results filed as active; · = no result shown.
SMILES,LEDGF integ inh,MBD2 inh,PRMT1 inh,TDP2 inh,UHRF1 binding,SIAE primary,SIAE confirm
CCCC[C@@H]1C(=O)N2N=Cc3cc(C)c(C)cc3[C@H]2N2N=Cc3cc(C)c(C)cc3[C@@H]12,2,7,5,-10,5,-11,·
COc1ccccc1CNc1nc(NCc2ccccc2OC)c2sccc2n1,0,8,-3,-5,0,20*,13
CCCCCCCCNC(=O)C1CSCCS(=O)(=O)N1Cc1ccc(F)cc1 (stereo not drawn),0,-2,1,5,-1,-7,·
CCn1c(CSc2nnc(-c3ccncc3)n2CCOC)nc2cc(C(=O)O)ccc21,6,-4,0,-3,1,19*,38*
O=C(Nc1ccc(Br)c(C(F)(F)F)c1)[C@@H]1CC=C[C@@H]2CCN(CC3CC3)C(=O)[C@@H]21,-3,-2,2,-5,0,-3,·
Cc1cc(C)c(NS(=O)(=O)c2c(C(=O)N3CCOCC3)c(C)n(C)c2C)c(C)c1,3,-7,3,10,-3,18*,-2
C[C@H](c1ccccc1)N1C[C@@H](COCc2ccccc2)Oc2cc(N3CC[C@@H](N(C)C)C3)ccc2S1(=O)=O,5,1,-2,-3,1,18*,11
Cc1cc(C(=O)COC(=O)c2ccc[nH]c2=O)c(C)n1C1CC1,0,7,-3,-3,-4,23*,1
CC(C)C[C@H]1CN(CCCC[C@H]2CNC(=O)C(=O)N2CCc2ccccc2)C(=O)C(=O)N1CCc1ccc(O)cc1,1,4,1,13,-2,4,·
Cn1ccc2c(N3CCCC3)cc3c(c21)C1CCC3O1 (stereo not drawn),6,-5,4,6,-5,20*,-1
C=CCC12C=C(OC)C(=O)C(C1=O)C(c1ccc(OC)cc1)C2C (stereo not drawn),0,-1,1,3,0,9,·
CC(C(=O)Nc1c2c(cc3c1CCC3)CCC2)N1CCCC1 (stereo not drawn),2,3,-4,5,11,20*,-7
C[C@H](CO)N1C[C@H](C)[C@@H](CN(C)S(=O)(=O)c2ccccc2)Oc2ccc(NC(=O)Nc3ccc4c(c3)OCO4)cc2C1=O,-1,-1,0,12,-2,19*,2
Cc1[nH]c2ccc(F)cc2c1CCN1C(=O)OC(C)(C)C1(C)O (stereo not drawn),-2,-7,0,0,-2,26*,3
COc1cc(NC(=O)C(OC(=O)CNC(=O)c2ccccc2)c2ccccc2)cc(C(F)(F)F)c1 (stereo not drawn),-2,-4,-1,3,-1,-20,·
CCc1ccccc1NNC(=O)c1snnc1C,-1,-2,3,3,3,17*,4
O=C(Nc1cc2c3c(c1)CC(=O)N3CCC2)C1CC1,2,4,3,0,-3,20*,-1
Cc1ccccc1CN1CCCCC(NC(=O)c2ccc(Br)cc2)C1=O (stereo not drawn),2,0,-4,7,-2,1,·
COc1ccc(-n2c(COc3cccc(C)c3)n[nH]c2=S)cc1,3,3,3,9,-3,19*,-1
COC(=O)CCCCCc1ccc(C(C)=O)s1,-1,-1,-1,-1,0,17*,6
Cc1ccc(NC(=S)N/N=C2\CC(C)(C)Oc3ccc(O)cc32)cc1,-3,0,8,-5,1,17,·
CNC(=O)c1ccc(-c2sc3nc(N4CCOCC4)c4c(c3c2N)CCCC4)o1,-1,0,8,3,2,22*,5
Cc1ccc(S(=O)(=O)N2CCOC23CCN(S(=O)(=O)c2cccs2)CC3)cc1,-1,4,0,-5,-1,18*,4
COc1ccc(Cl)cc1NC(=S)N1CCN(C(=O)c2ccco2)CC1,-1,-4,-2,-6,-2,39*,-5
C=CCn1c(SCC(=O)c2ccc(O)c(O)c2)nnc1-c1cccc(C)c1,-2,6,7,-6,2,19*,5
COCC1CCCCN1C(=O)CCCn1nnnc1CN1CCC(C)CC1 (stereo not drawn),-2,-3,-2,-8,-1,-4,·
S=C(NCC1CCCO1)Nc1ccccc1 (stereo not drawn),-1,-4,2,-2,-3,21*,0
Cc1ccc2[nH]c3c(NCc4ccco4)ncnc3c2c1,-2,1,1,5,1,-5,·
